What was measured:
[1] = Inhibition of Vibrio cholerae alpha carbonic anhydrase incubated for 30 mins prior to testing measured for 10 to 100 secs by phenol red-based stopped-flow CO2 hydration assay
Procedure, shortened: (§1)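 Stopped-flow CO2 hydrase assay on the α, β and γ isoforms of V. cholerae CA. KI values are the mean of 3 independent assays, with errors of ±5–10% of the reported values.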

[2] = Inhibition of Vibrio cholerae gamma carbonic anhydrase incubated for 30 mins prior to testing measured for 10 to 100 secs by phenol red-based stopped-flow CO2 hydration assay; procedure, shortened: as §1
[3] = Inhibition of Vibrio cholerae beta carbonic anhydrase incubated for 30 mins prior to testing measured for 10 to 100 secs by phenol red-based stopped-flow CO2 hydration assay; procedure, shortened: as §1

SMILES: O=[N+]([O-])c1ccc(NC(=S)Nc2ccc3c(c2)B(O)OC3)cc1
- Ki [1]: 80 nM
- Ki [2]: 687 nM
- Ki [3]: 0.933 µM

SMILES: O=C(NCc1ccccc1)Nc1ccc2c(c1)B(O)OC2
- Ki [1]: 90 nM
- Ki [2]: 1870 nM
- Ki [3]: 42.1 µM

SMILES: O=C(Nc1ccc(C(F)(F)F)cc1)Nc1ccc2c(c1)B(O)OC2
- Ki [1]: 46 nM
- Ki [2]: 957 nM
- Ki [3]: 55.1 µM

SMILES: O=C(Nc1ccccc1)Nc1ccc2c(c1)B(O)OC2
- Ki [1]: 117 nM
- Ki [2]: 705 nM
- Ki [3]: 56.4 µM

SMILES: COc1ccc(NC(=S)Nc2ccc3c(c2)B(O)OC3)cc1
- Ki [1]: 165 nM
- Ki [2]: 874 nM
- Ki [3]: 2.3 µM

SMILES: OB1OCc2ccc(NC(=S)Nc3ccc(C(F)(F)F)cc3)cc21
- Ki [1]: 72 nM
- Ki [2]: 1920 nM
- Ki [3]: 1.25 µM

SMILES: OB1OCc2ccc(NC(=S)NCc3ccco3)cc21
- Ki [1]: 220 nM
- Ki [2]: 2000 nM
- Ki [3]: 31.9 µM

SMILES: OB1OCc2ccc(NC(=S)NCCc3ccccc3)cc21
- Ki [1]: 102 nM
- Ki [2]: 554 nM
- Ki [3]: 18.4 µM

SMILES: O=C(NCc1ccco1)Nc1ccc2c(c1)B(O)OC2
- Ki [1]: 164 nM
- Ki [2]: 1230 nM
- Ki [3]: 79.9 µM

SMILES: Nc1ccc2c(c1)B(O)OC2
- Ki [1]: 165 nM
- Ki [2]: 1170 nM
- Ki [3]: 21.8 µM

SMILES: Cc1cc(Cl)cc(CNC(=O)Nc2ccc3c(c2)B(O)OC3)c1
- Ki [1]: 53 nM
- Ki [2]: 718 nM
- Ki [3]: 61.3 µM

SMILES: CC(=O)c1ccc(NC(=O)Nc2ccc3c(c2)B(O)OC3)cc1
- Ki [1]: 103 nM
- Ki [2]: 1130 nM
- Ki [3]: 65.1 µM

SMILES: O=C(Nc1ccc2c(c1)B(O)OC2)Nc1c(Cl)cc(Cl)cc1Cl
- Ki [1]: 76 nM
- Ki [2]: 895 nM
- Ki [3]: 84.5 µM

SMILES: OB1OCc2ccc(NC(=S)Nc3ccc(F)cc3)cc21
- Ki [1]: 112 nM
- Ki [2]: 544 nM
- Ki [3]: 6.35 µM

SMILES: O=C(Nc1ccc(Cl)cc1)Nc1ccc2c(c1)B(O)OC2
- Ki [1]: 56 nM
- Ki [2]: 650 nM
- Ki [3]: 19.5 µM

SMILES: Cc1ccc(NC(=S)Nc2ccc3c(c2)B(O)OC3)cc1
- Ki [1]: 109 nM
- Ki [2]: 1760 nM
- Ki [3]: 2.59 µM

SMILES: OB1OCc2ccc(NC(=S)Nc3ccc4ccccc4c3)cc21
- Ki [1]: 603 nM
- Ki [2]: 2970 nM
- Ki [3]: 26 µM

SMILES: O=[N+]([O-])c1ccc2c(c1)B(O)OC2
- Ki [1]: 142 nM
- Ki [2]: 818 nM
- Ki [3]: 8.87 µM

SMILES: OB1OCc2ccc(NC(=S)Nc3ccccc3)cc21
- Ki [1]: 1200 nM
- Ki [2]: 834 nM
- Ki [3]: 19.1 µM

SMILES: O=C(Nc1ccc(F)cc1)Nc1ccc2c(c1)B(O)OC2
- Ki [1]: 48 nM
- Ki [2]: 644 nM
- Ki [3]: 28 µM

SMILES: COc1ccc(C)cc1NC(=O)Nc1ccc2c(c1)B(O)OC2
- Ki [1]: 556 nM
- Ki [2]: 410 nM
- Ki [3]: 67.3 µM

SMILES: OB1OCc2ccc(NC(=S)NCc3ccccc3)cc21
- Ki [1]: 96 nM
- Ki [2]: 3960 nM
- Ki [3]: 30.4 µM

SMILES: OB1OCc2ccccc21 [BENZOXABOROLE]
- Ki [1]: 319 nM
- Ki [2]: 2840 nM
- Ki [3]: 70.3 µM

SMILES: OB1OCc2cc(F)ccc21 [TAVABOROLE]
- Ki [1]: 157 nM
- Ki [2]: 841 nM
- Ki [3]: 97.3 µM
